≈ marks a conversion by molar mass, not a printed value.
What was measured:
[1] = Cytotoxicity against human Caco-2 cells assessed as inhibition of cell viability incubated for 48 hrs by Cell Titer GLO assay; assay type: toxicity, cell-based
Summary of the method: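 Caco-2 cells in DMEM with 10% FCS, seeded 25 000 per well, adhered overnight, then given peptide at 2–256 μg mL−1 in complete medium for 48 h at 37 °C, 5% CO2. Controls: cisplatin 125 μM; 0.1% DMSO medium. Viability by ATP luminescence (CellTiter-Glo) versus untreated cells; IC50 from dose–response; mean ± SEM of at least three independent experiments.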

[2] = Antimicrobial activity against Salmonella enterica serovar Newport ATCC 6962 assessed as growth inhibition by microdilution assay; assay type: functional, Salmonella enterica subsp. enterica serovar Newport
Summary of the method: (§1)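 Twofold serial microdilution of peptide (stocks 2 mg mL−1, diluted to 512 μg mL−1 in water with 10% DMSO) in strain medium, about 1 × 10^4 cfu per well. Media: TSB 20 h 37 °C (S. aureus, L. monocytogenes, B. subtilis, E. faecalis); LB 20 h 37 °C (P. aeruginosa, S. enterica, E. coli); Brucella 48 h 37 °C (C. coli). A595 read; MIC = lowest concentration with no visible growth; triplicate.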

Enterococcus faecalis = test: Antimicrobial activity against Enterococcus faecalis ATCC 29212 assessed as growth inhibition by microdilution assay; assay type: functional; summary of the method: as §1
Listeria monocytogenes = test: Antimicrobial activity against Listeria monocytogenes ATCC 19111 assessed as growth inhibition by microdilution assay; assay type: functional; summary of the method: as §1
Staphylococcus aureus [3] = test: Antimicrobial activity against Staphylococcus aureus ATCC 6538 assessed as growth inhibition by microdilution assay; assay type: functional; summary of the method: as §1
Clostridium perfringens = test: Antimicrobial activity against Clostridium perfringens ATCC 3628 assessed as growth inhibition by microdilution assay; assay type: functional
Summary of the method: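 Broth microdilution: twofold serial peptide dilutions in reinforced clostridial medium (RCM), seeded with about 1 × 10^4 cfu per well, incubated 20 h at 37 °C. Working solution 512 μg mL−1 made from a 2 mg mL−1 stock in water with 10% DMSO. Growth read as absorbance at 595 nm. MIC taken as the lowest concentration giving complete inhibition of visible growth; run in triplicate.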

[4] = Hemolytic activity in human erythrocytes at 128 ug/ml measured after 1 hr by absorbance based assay relative to control; assay type: toxicity, cell-based, Erythrocyte; details: at 128 µg/mL, read-out: Activity
Summary of the method: (§2)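 Washed human donor erythrocytes at 1% hematocrit in PBS pH 7.4 exposed to twofold peptide dilutions (final 2–256 μg mL−1, up to 1% DMSO) for 1 h at 37 °C. After centrifugation, supernatant A405 read. % hemolysis relative to PBS (0%) and 1% Triton X-100 (100%). Triplicate; mean ± SEM.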

Campylobacter coli = test: Antimicrobial activity against Campylobacter coli ATCC 33559 assessed as growth inhibition by microdilution assay; assay type: functional; summary of the method: as §1
Staphylococcus aureus [5] = test: Antimicrobial activity against Staphylococcus aureus ATCC 6538 assessed as diameter of growth inhibition at 128 ug/ml by radial diffusion assay; assay type: functional; details: dose 128 µg/ml
Summary of the method: (§3)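 Agar well diffusion. Overnight cultures inoculated at 1% into 0.75% soft agar (TSB for S. aureus, LB for P. aeruginosa). Each well received 80 μL of peptide at 128 μg mL−1 in water with 10% DMSO; 10% DMSO served as negative control. Inhibition zone diameter scored after strain-specific incubation.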

Pseudomonas aeruginosa [6] = test: Antimicrobial activity against Pseudomonas aeruginosa ATCC […] assessed as diameter of growth inhibition at 128 ug/ml by radial diffusion assay; assay type: functional; details: dose 128 µg/ml; summary of the method: as §3
Escherichia coli = test: Antimicrobial activity against Escherichia coli ATCC 25922 assessed as growth inhibition by microdilution assay; assay type: functional; summary of the method: as §1
Bacillus subtilis = test: Antimicrobial activity against Bacillus subtilis ATCC 23957 assessed as growth inhibition by microdilution assay; assay type: functional; summary of the method: as §1
Pseudomonas aeruginosa [7] = test: Antimicrobial activity against Pseudomonas aeruginosa ATCC […] assessed as growth inhibition by microdilution assay; assay type: functional; summary of the method: as §1
[8] = Hemolytic activity in human erythrocytes at 256 ug/ml measured after 1 hr by absorbance based assay relative to control; assay type: toxicity, cell-based, Erythrocyte; details: at 256 µg/mL, read-out: Activity; summary of the method: as §2

SMILES	IC50 at 48 h [1] [µg/mL]	MIC [2] [µg/mL]	MIC (Enterococcus faecalis) [µg/mL]	MIC (Listeria monocytogenes) [µg/mL]	MIC (Staphylococcus aureus [3]) [µg/mL]	MIC (Clostridium perfringens) [µg/mL]	hemolysis at 1 h, 128 ug/ml [4] [%]	MIC (Campylobacter coli) [µg/mL]	Activity (Staphylococcus aureus [5]) [mm]	Activity (Pseudomonas aeruginosa [6]) [mm]	MIC (Escherichia coli) [µg/mL]	MIC (Bacillus subtilis) [µg/mL]	MIC (Pseudomonas aeruginosa [7]) [µg/mL]	hemolysis at 1 h, 256 ug/ml [8] [%]
C/C=C(/NC(=O)[C@@H](O)[C@@H](C)CC)C(=O)N[C@@H](CC(C)C)C(=O)N[C@H](CCCN)C(=O)N[C@H](C(=O)N[C@H](C(=O)N[C@H](C(=O)N[C@H](CCCCN)C(=O)N[C@H](C(=O)N[C@H](C(=O)N[C@@H](CCCCN)C(=O)N[C@H](Cc1ccc(O)cc1)C(=O)N[C@@H](CC(C)C)C(=O)N[C@H](CO)C(C)C)C(C)C)C(C)C)C(C)C)C(C)C)[C@@H](C)CC	25.7 (≈ 16.4 µM)	> 128	16	1	4	4	1.65	16	11	12	32	2	2	–
CC[C@H](C)[C@H](O)C(=O)N[C@H](C(=O)N[C@@H](CC(C)C)C(=O)N[C@H](CCCN)C(=O)N[C@H](C(=O)N[C@H](C(=O)N[C@H](C(=O)N[C@H](CCCCN)C(=O)N[C@H](C(=O)N[C@H](C(=O)N[C@@H](CCCCN)C(=O)N[C@H](Cc1ccc(O)cc1)C(=O)N[C@@H](CC(C)C)C(=O)N[C@H](CO)C(C)C)C(C)C)C(C)C)C(C)C)[C@@H](C)CC)[C@@H](C)CC)C(C)C	8.3 (≈ 5.19 µM)	> 128	4	1	1	4	53.1	8	7	7	> 128	1	1	84
CC[C@H](C)[C@H](O)C(=O)N[C@@H](CO)C(=O)N[C@@H](CC(C)C)C(=O)N[C@H](CCCN)C(=O)N[C@H](C(=O)N[C@H](C(=O)N[C@H](C(=O)N[C@H](CCCCN)C(=O)N[C@H](C(=O)N[C@H](C(=O)N[C@@H](CCCCN)C(=O)N[C@H](Cc1ccc(O)cc1)C(=O)N[C@@H](CC(C)C)C(=O)N[C@H](CO)C(C)C)C(C)C)C(C)C)C(C)C)[C@@H](C)CC)[C@@H](C)CC	42.2 (≈ 26.6 µM)	> 128	> 128	1	8	8	1.2	32	11	12	32	2	4	4.9
C/C=C(/NC(=O)[C@@H](O)[C@@H](C)CC)C(=O)N[C@@H](CC(C)C)C(=O)N[C@H](CCCN)C(=O)N[C@H](C(=O)N[C@H](C(=O)N[C@H](C(=O)N[C@H](CCCCN)C(=O)N[C@H](C(=O)N[C@H](C(=O)N[C@@H](CCCCN)C(=O)N[C@H](Cc1ccc(O)cc1)C(=O)N[C@@H](CC(C)C)C(=O)N[C@H](CO)C(C)C)C(C)C)[C@@H](C)CC)C(C)C)[C@@H](C)CC)[C@@H](C)CC	6.5 (≈ 4.07 µM)	64	2	1	2	2	55	8	11	12	32	0.5	1	89.9
CC[C@H](NC(=O)[C@@H](O)[C@@H](C)CC)C(=O)N[C@@H](CC(C)C)C(=O)N[C@H](CCCN)C(=O)N[C@H](C(=O)N[C@H](C(=O)N[C@H](C(=O)N[C@H](CCCCN)C(=O)N[C@H](C(=O)N[C@H](C(=O)N[C@@H](CCCCN)C(=O)N[C@H](Cc1ccc(O)cc1)C(=O)N[C@@H](CC(C)C)C(=O)N[C@H](C(N)=O)C(C)C)C(C)C)C(C)C)C(C)C)[C@@H](C)CC)[C@@H](C)CC	11.3 (≈ 7.07 µM)	> 128	64	2	2	8	23.3	16	7	7	> 128	2	2	38.2

Reference: ChEMBL document CHEMBL6134793, “Synthesis and structure-activity study of the antimicrobial lipopeptide brevibacillin” (RSC Med Chem, 2024)
